Measurements taken from ChEMBL document CHEMBL5724801, “EUbOPEN Chemogenomics Library - Multiplex” (2024).
Where “and” joins values, the source holds several entries; their conditions need not be identical. Equal values may be shown once.

Test system: HEK-293T
Assay: Multiplex assay against HEK293T
Format: toxicity, cell-based
Details: human
In short: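 Values for tubulin, mitochondrial-mass and membrane-permeability phenotypes are per cents of cells with healthy nuclei. These cells were identified by CellPathfinder machine-learning gating of live cells that had been stained at seeding with Hoechst33342, BioTracker Green Microtubule Cytoskeleton Dye, MitoTracker Red and Annexin V Alexa Fluor 680 and imaged on a CQ1 microscope at 37°C and 5% CO2 after compound addition. The gating first set Hoechst high-intensity objects apart from normal cells, then split normal cells into healthy, pyknosed or fragmented nuclei, and pyknosed cells into mitotic or apoptotic.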

[1] = 12 h, 1 µM, compound concentration 1 uM
[2] = 12 h, 10 µM, compound concentration 10 uM
[3] = 24 h, 1 µM, compound concentration 1 uM
[4] = 24 h, 10 µM, compound concentration 10 uM
[5] = 48 h, 1 µM, compound concentration 1 uM
[6] = 48 h, 10 µM, compound concentration 10 uM

COc1c(Nc2ccc(S(C)(=O)=O)nc2C)ncnc1OC1CCN(C(=O)OC(C)C)CC1 [ADP-597]
Population Apoptotic (%) [1]: 29% and 38%
Population Fragmented Nuclei (%) [1]: 5% and 4%
Population Healthy Nuclei (%) [1]: 78% and 80%
Population Hoechst High Intensity Objects (%) [1]: 6% and 3%
Population Membrane Permeable-Phenotype (%) [1]: 0%
Population Mitochondria Different-Phenotype (%) [1]: 47% and 62%
Population Mitotic Cells (%) [1]: 70% and 62%
Population Normal (%) [1]: 93% and 96%
Population Pyknosed Nuclei (%) [1]: 16% and 14%
Population Tubulin-Different-Phenotype (%) [1]: 36% and 25%
Total Cell Count [1]: 430 and 347
Population Apoptotic (%) [2]: 47%
Population Fragmented Nuclei (%) [2]: 7%
Population Healthy Nuclei (%) [2]: 75% and 72%
Population Membrane Permeable-Phenotype (%) [2]: 0%
Population Mitochondria Different-Phenotype (%) [2]: 70% and 71%
Population Mitotic Cells (%) [2]: 52%
Population Normal (%) [2]: 91% and 74%
Population Pyknosed Nuclei (%) [2]: 17% and 20%
Population Tubulin-Different-Phenotype (%) [2]: 44% and 36%
Total Cell Count [2]: 302 and 238
Population Apoptotic (%) [3]: 23% and 30%
Population Fragmented Nuclei (%) [3]: 7% and 6%
Population Healthy Nuclei (%) [3]: 81% and 84%
Population Hoechst High Intensity Objects (%) [3]: 2% and 3%
Population Membrane Permeable-Phenotype (%) [3]: 0% and 1%
Population Mitochondria Different-Phenotype (%) [3]: 20% and 34%
Population Mitotic Cells (%) [3]: 76% and 69%
Population Normal (%) [3]: 97% and 96%
Population Pyknosed Nuclei (%) [3]: 11% and 9%
Population Tubulin-Different-Phenotype (%) [3]: 16% and 15%
Total Cell Count [3]: 587 and 447
Population Apoptotic (%) [4]: 44% and 63%
Population Fragmented Nuclei (%) [4]: 9% and 11%
Population Healthy Nuclei (%) [4]: 74% and 71%
Population Hoechst High Intensity Objects (%) [4]: 7% and 21%
Population Membrane Permeable-Phenotype (%) [4]: 0%
Population Mitochondria Different-Phenotype (%) [4]: 58% and 54%
Population Mitotic Cells (%) [4]: 55% and 36%
Population Normal (%) [4]: 92% and 78%
Population Pyknosed Nuclei (%) [4]: 15% and 17%
Population Tubulin-Different-Phenotype (%) [4]: 38% and 25%
Total Cell Count [4]: 355 and 300
Population Apoptotic (%) [5]: 25% and 36%
Population Fragmented Nuclei (%) [5]: 13%
Population Healthy Nuclei (%) [5]: 78% and 77%
Population Hoechst High Intensity Objects (%) [5]: 2% and 5%
Population Membrane Permeable-Phenotype (%) [5]: 0% and 1%
Population Mitochondria Different-Phenotype (%) [5]: 18% and 23%
Population Mitotic Cells (%) [5]: 75% and 63%
Population Normal (%) [5]: 97% and 94%
Population Pyknosed Nuclei (%) [5]: 8% and 9%
Population Tubulin-Different-Phenotype (%) [5]: 13% and 14%
Total Cell Count [5]: 924 and 590
Population Apoptotic (%) [6]: 35% and 43%
Population Fragmented Nuclei (%) [6]: 15% and 13%
Population Healthy Nuclei (%) [6]: 73%
Population Hoechst High Intensity Objects (%) [6]: 4% and 10%
Population Membrane Permeable-Phenotype (%) [6]: 0%
Population Mitochondria Different-Phenotype (%) [6]: 38% and 32%
Population Mitotic Cells (%) [6]: 64% and 56%
Population Normal (%) [6]: 95% and 89%
Population Pyknosed Nuclei (%) [6]: 11% and 12%
Population Tubulin-Different-Phenotype (%) [6]: 23% and 18%
Total Cell Count [6]: 494 and 392

CN1CCN(c2ccc(Nc3c4ccccc4nc4ccccc34)cc2)CC1.Cl.Cl.O
Population Apoptotic (%) [1]: 42% and 55%
Population Fragmented Nuclei (%) [1]: 7% and 4%
Population Healthy Nuclei (%) [1]: 81% and 90%
Population Hoechst High Intensity Objects (%) [1]: 3% and 1%
Population Membrane Permeable-Phenotype (%) [1]: 0%
Population Mitochondria Different-Phenotype (%) [1]: 50% and 59%
Population Mitotic Cells (%) [1]: 57% and 45%
Population Normal (%) [1]: 96% and 98%
Population Pyknosed Nuclei (%) [1]: 11% and 5%
Population Tubulin-Different-Phenotype (%) [1]: 28% and 20%
Total Cell Count [1]: 411 and 364
Population Apoptotic (%) [2]: 100%
Population Fragmented Nuclei (%) [2]: 24% and 40%
Population Healthy Nuclei (%) [2]: 74% and 58%
Population Hoechst High Intensity Objects (%) [2]: 1% and 0%
Population Membrane Permeable-Phenotype (%) [2]: 0%
Population Mitochondria Different-Phenotype (%) [2]: 99% and 100%
Population Mitotic Cells (%) [2]: 0%
Population Normal (%) [2]: 98% and 99%
Population Pyknosed Nuclei (%) [2]: 1%
Population Tubulin-Different-Phenotype (%) [2]: 97% and 92%
Total Cell Count [2]: 234 and 194
Population Apoptotic (%) [3]: 42% and 46%
Population Fragmented Nuclei (%) [3]: 9%
Population Healthy Nuclei (%) [3]: 84% and 86%
Population Hoechst High Intensity Objects (%) [3]: 2% and 0%
Population Membrane Permeable-Phenotype (%) [3]: 0%
Population Mitochondria Different-Phenotype (%) [3]: 40% and 44%
Population Mitotic Cells (%) [3]: 57% and 53%
Population Normal (%) [3]: 97% and 99%
Population Pyknosed Nuclei (%) [3]: 5% and 4%
Population Tubulin-Different-Phenotype (%) [3]: 14% and 12%
Total Cell Count [3]: 455 and 362
Population Apoptotic (%) [4]: 100%
Population Fragmented Nuclei (%) [4]: 28% and 45%
Population Healthy Nuclei (%) [4]: 69% and 53%
Population Hoechst High Intensity Objects (%) [4]: 2% and 0%
Population Membrane Permeable-Phenotype (%) [4]: 0%
Population Mitochondria Different-Phenotype (%) [4]: 100%
Population Mitotic Cells (%) [4]: 0%
Population Normal (%) [4]: 97% and 99%
Population Pyknosed Nuclei (%) [4]: 2% and 0%
Population Tubulin-Different-Phenotype (%) [4]: 92% and 91%
Total Cell Count [4]: 247 and 206
Population Apoptotic (%) [5]: 45% and 60%
Population Fragmented Nuclei (%) [5]: 11% and 10%
Population Healthy Nuclei (%) [5]: 82% and 85%
Population Hoechst High Intensity Objects (%) [5]: 3% and 1%
Population Membrane Permeable-Phenotype (%) [5]: 0%
Population Mitochondria Different-Phenotype (%) [5]: 30% and 36%
Population Mitotic Cells (%) [5]: 54% and 40%
Population Normal (%) [5]: 96% and 98%
Population Pyknosed Nuclei (%) [5]: 6% and 3%
Population Tubulin-Different-Phenotype (%) [5]: 16% and 12%
Total Cell Count [5]: 581 and 411
Population Apoptotic (%) [6]: 100% and 66%
Population Fragmented Nuclei (%) [6]: 34% and 52%
Population Healthy Nuclei (%) [6]: 56% and 46%
Population Hoechst High Intensity Objects (%) [6]: 11% and 5%
Population Membrane Permeable-Phenotype (%) [6]: 0%
Population Mitochondria Different-Phenotype (%) [6]: 100% and 99%
Population Normal (%) [6]: 88% and 94%
Population Pyknosed Nuclei (%) [6]: 9% and 1%
Population Tubulin-Different-Phenotype (%) [6]: 88% and 89%
Total Cell Count [6]: 318 and 272

O=C(NCc1cccc(O)c1)Nc1nc(-c2ccncc2)cs1
Population Apoptotic (%) [1]: 7.14% and 10.34%
Population Fragmented Nuclei (%) [1]: 2.92% and 3.91%
Population Healthy Nuclei (%) [1]: 52.8% and 28.12%
Population Hoechst High Intensity Objects (%) [1]: 0.24% and 0%
Population Membrane Permeable-Phenotype (%) [1]: 0.92% and 0%
Population Mitochondria Different-Phenotype (%) [1]: 22.12% and 19.44%
Population Mitotic Cells (%) [1]: 92.86% and 89.66%
Population Normal (%) [1]: 99.76% and 100%
Population Pyknosed Nuclei (%) [1]: 44.28% and 67.97%
Population Apoptotic (%) [2]: 7.43% and 12.61%
Population Fragmented Nuclei (%) [2]: 2.74% and 5.1%
Population Healthy Nuclei (%) [2]: 52.13% and 34.18%
Population Hoechst High Intensity Objects (%) [2]: 0%
Population Membrane Permeable-Phenotype (%) [2]: 4.09% and 0%
Population Mitochondria Different-Phenotype (%) [2]: 19.88% and 13.43%
Population Mitotic Cells (%) [2]: 92.57% and 87.39%
Population Normal (%) [2]: 100%
Population Pyknosed Nuclei (%) [2]: 45.12% and 60.71%
Total Cell Count [2]: 328 and 196
Population Apoptotic (%) [3]: 13.54% and 22%
Population Fragmented Nuclei (%) [3]: 2.1% and 4.17%
Population Healthy Nuclei (%) [3]: 77.73% and 54.17%
Population Hoechst High Intensity Objects (%) [3]: 0%
Population Membrane Permeable-Phenotype (%) [3]: 0.54% and 0%
Population Mitochondria Different-Phenotype (%) [3]: 3.78% and 6.15%
Population Mitotic Cells (%) [3]: 86.46% and 78%
Population Normal (%) [3]: 100%
Population Pyknosed Nuclei (%) [3]: 20.17% and 41.67%
Population Tubulin-Different-Phenotype (%) [3]: 3.51% and 9.23%
Population Apoptotic (%) [4]: 12.64% and 13.27%
Population Fragmented Nuclei (%) [4]: 3.74%
Population Healthy Nuclei (%) [4]: 72.99% and 50.47%
Population Hoechst High Intensity Objects (%) [4]: 0% and 0.93%
Population Membrane Permeable-Phenotype (%) [4]: 1.1% and 0%
Population Mitochondria Different-Phenotype (%) [4]: 5.86% and 10.19%
Population Mitotic Cells (%) [4]: 87.36% and 86.73%
Population Normal (%) [4]: 100% and 99.07%
Population Pyknosed Nuclei (%) [4]: 23.26% and 45.79%
Population Tubulin-Different-Phenotype (%) [4]: 5.86% and 3.7%
Total Cell Count [4]: 374 and 216
Population Apoptotic (%) [5]: 17.39% and 25%
Population Fragmented Nuclei (%) [5]: 2.27% and 10.14%
Population Healthy Nuclei (%) [5]: 86.57% and 68.24%
Population Hoechst High Intensity Objects (%) [5]: 0.16% and 0.67%
Population Membrane Permeable-Phenotype (%) [5]: 5.42% and 4.95%
Population Mitochondria Different-Phenotype (%) [5]: 14.95% and 15.84%
Population Mitotic Cells (%) [5]: 82.61% and 75%
Population Normal (%) [5]: 99.84% and 99.33%
Population Pyknosed Nuclei (%) [5]: 11.17% and 21.62%
Population Apoptotic (%) [6]: 22.81% and 34.48%
Population Fragmented Nuclei (%) [6]: 4.16% and 5.49%
Population Healthy Nuclei (%) [6]: 85.07% and 70.04%
Population Hoechst High Intensity Objects (%) [6]: 0.19% and 0%
Population Membrane Permeable-Phenotype (%) [6]: 4% and 0.6%
Population Mitochondria Different-Phenotype (%) [6]: 19.78% and 24.1%
Population Mitotic Cells (%) [6]: 77.19% and 65.52%
Population Normal (%) [6]: 99.81% and 100%
Population Pyknosed Nuclei (%) [6]: 10.78% and 24.47%
Population Tubulin-Different-Phenotype (%) [6]: 0.89% and 5.42%
Total Cell Count [6]: 530 and 237
